Active and inactive are the calls of the source. The calls are words filed in the database; no cut-off is given here.
What was measured:
NCI-H23 [1] = test: Down regulation of BRD4 gene expression in human NCI-H23 cells at 500 nM measured after 3 to 24 hrs by qPCR analysis; assay type: functional, cell-based; conditions: time 3-24 hrs
Outline: (§1)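 H23 cells were grown in RPMI-1640 with 10% FBS and plated 48 h before treatment at 170,000 cells/ml. Medium was replaced with fresh medium containing 500 nM JQ1 or matched DMSO, and cells were harvested at 3, 6, 12 and 24 h. Total RNA was extracted with TRIzol and assayed by SYBR qPCR (40 cycles). Expression was normalized to GAPDH and compared with DMSO. There were three biological replicates, each run in duplicate twice.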

NCI-H23 [2] = test: Effect on CTNNB1 gene expression in human NCI-H23 cells at 500 nM measured after 3 to 24 hrs by qPCR analysis; assay type: functional, cell-based; conditions: time 3-24 hrs; outline: as §1
NCI-H23 [3] = test: Down regulation of CFLAIR gene expression in human NCI-H23 cells at 500 nM measured after 3 to 24 hrs by qPCR analysis; assay type: functional, cell-based; conditions: time 3-24 hrs; outline: as §1
NCI-H23 [4] = test: Induction of apoptosis in human NCI-H23 cells at 5 to 5000 nM incubated for 24 hsr by Green Apoptosis assay; assay type: functional, cell-based; conditions: dose 5-5000 nM, time 24.0 hrs
Outline: (§2)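 RFP-labelled H23 cells were seeded at 8,000 cells/well one day ahead and given JQ1 at 5, 50, 500, 1,000 or 5,000 nM. For apoptosis, Caspase-3/7 Green reagent (DEVD–NucView488) was added with the drug. Plates were imaged hourly for 24 h. Red (proliferating) or green (apoptotic) objects were counted per image and expressed as fold change versus 0 h.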

NCI-H23 [5] = test: Upregulation of MYC gene expression in human NCI-H23 cells at 500 nM measured after 3 to 24 hrs by qPCR analysis; assay type: functional, cell-based; conditions: time 3-24 hrs; outline: as §1
NCI-H23 [6] = test: Effect in H4K5acK8ac global level Promoter region in human NCI-H23 cells at 500 nM incubated for 24 hrs by Chip-seq assay; assay type: functional, cell-based
Outline: (§3)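 H23 cells received 500 nM JQ1 or DMSO for 24 h and then underwent formaldehyde crosslinking. For spike-in ChIP-seq, H23 chromatin was mixed with Drosophila chromatin at 400:1 for H4K5acK8ac or 600:1 for BRD2, adding anti-H2Av antibody. Reads were normalized to Drosophila counts, with two biological replicates. Signals were averaged over peaks from untreated cells, and differential H4K5acK8ac peaks were called at FDR <0.05.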

NCI-H23 [7] = test: Antiproliferation activity against human NCI-H23 cells assessed as decrease in cell proliferation at 5 to 5000 nM incubated for 24 hrs by Green Apoptosis Assay; assay type: functional, cell-based; conditions: dose 5-5000 nM; outline: as §2
NCI-H23 [8] = test: Effect in H4K5acK8ac global level super enhancer region in human NCI-H23 cells at 500 nM incubated for 24 hrs by Chip-seq assay; assay type: functional, cell-based; outline: as §3
NCI-H23 [9] = test: Down regulation of WNT2 gene expression in human NCI-H23 cells at 500 nM measured after 3 to 24 hrs by qPCR analysis; assay type: functional, cell-based; conditions: time 3-24 hrs; outline: as §1
NCI-H23 [10] = test: Down regulation of WNT5A-2 gene expression in human NCI-H23 cells at 500 nM measured after 3 to 24 hrs by qPCR analysis; assay type: functional, cell-based; conditions: time 3-24 hrs; outline: as §1
NCI-H23 [11] = test: Effect in H4K5acK8ac subpopulation level in human NCI-H23 cells at 500 nM incubated for 24 hrs by Chip-seq assay; assay type: functional; outline: as §3
NCI-H23 [12] = test: Down regulation of FOSL1 gene expression in human NCI-H23 cells at 500 nM measured after 3 to 24 hrs by qPCR analysis; assay type: functional, cell-based; conditions: time 3-24 hrs; outline: as §1
NCI-H23 [13] = test: Down regulation of FOSL1 protein expression in human NCI-H23 cells at 500 nM measured after 3 to 24 hrs by […]; assay type: functional, cell-based; conditions: time 3-24 hrs
NCI-H23 [14] = test: Effect in H3K27ac subpopulation level in human NCI-H23 cells at 500 nM incubated for 24 hrs by Chip-seq assay; assay type: functional, cell-based
NCI-H23 [15] = test: Down regulation of BCL2 gene expression in human NCI-H23 cells at 500 nM measured after 3 to 24 hrs by qPCR analysis; assay type: functional, cell-based; conditions: time 3-24 hrs; outline: as §1
NCI-H23 [16] = test: Effect in H3K27ac global level in human NCI-H23 cells at 500 nM incubated for 24 hrs by Chip-seq assay; assay type: functional, cell-based
NCI-H23 [17] = test: Effect in H4K5acK8ac global level enhancer region in human NCI-H23 cells at 500 nM incubated for 24 hrs by Chip-seq assay; assay type: functional, cell-based; outline: as §3
NCI-H23 [18] = test: Down regulation of BRD2 gene expression in human NCI-H23 cells at 500 nM measured after 3 to 24 hrs by qPCR analysis; assay type: functional, cell-based; conditions: time 3-24 hrs; outline: as §1
[19] = molecular target: Bromodomain-containing protein 2 (Homo sapiens) (UniProt P25440); conditions: NCI-H23, dose 500.0 nM, time 24.0 hrs
Bromodomain-containing protein 2 (Homo sapiens), sequence (P25440 whole entry, looked up): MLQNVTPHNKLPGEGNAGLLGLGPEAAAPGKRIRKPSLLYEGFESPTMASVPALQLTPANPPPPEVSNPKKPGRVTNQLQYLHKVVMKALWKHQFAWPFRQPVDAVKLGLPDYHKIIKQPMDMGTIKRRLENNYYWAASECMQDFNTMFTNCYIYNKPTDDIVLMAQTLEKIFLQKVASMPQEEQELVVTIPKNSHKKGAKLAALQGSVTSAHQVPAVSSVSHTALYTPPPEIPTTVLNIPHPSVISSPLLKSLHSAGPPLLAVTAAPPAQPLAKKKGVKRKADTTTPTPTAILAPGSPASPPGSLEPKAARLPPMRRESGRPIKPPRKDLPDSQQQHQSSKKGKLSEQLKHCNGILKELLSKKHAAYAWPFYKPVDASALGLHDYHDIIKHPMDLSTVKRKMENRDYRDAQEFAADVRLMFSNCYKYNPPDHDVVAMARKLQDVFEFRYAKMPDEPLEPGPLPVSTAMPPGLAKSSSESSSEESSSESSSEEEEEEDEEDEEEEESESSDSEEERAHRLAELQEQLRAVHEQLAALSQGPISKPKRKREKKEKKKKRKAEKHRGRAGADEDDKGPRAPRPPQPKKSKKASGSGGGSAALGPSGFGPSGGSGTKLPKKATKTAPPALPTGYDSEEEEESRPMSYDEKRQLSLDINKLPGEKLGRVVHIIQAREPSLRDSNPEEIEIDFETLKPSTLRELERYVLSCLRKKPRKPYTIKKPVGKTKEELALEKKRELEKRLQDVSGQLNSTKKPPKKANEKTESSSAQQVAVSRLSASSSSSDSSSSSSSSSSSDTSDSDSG

SMILES: Cc1sc2c(c1C)C(c1ccc(Cl)cc1)=N[C@@H](CC(=O)OC(C)(C)C)c1nnc(C)n1-2
- Activity (NCI-H23 [1]): inactive
- Activity (NCI-H23 [2]): Active
- Activity (NCI-H23 [3]): Active
- Activity (NCI-H23 [4]): Active
- Activity (NCI-H23 [5]): Active
- Activity (NCI-H23 [6]): inactive
- Activity (NCI-H23 [7]): Active
- Activity (NCI-H23 [8]): inactive
- Activity (NCI-H23 [9]): Active
- Activity (NCI-H23 [10]): Active
- fold change (FC) (NCI-H23 [11]): 2
- Activity (NCI-H23 [12]): Active
- Activity (NCI-H23 [13]): Active
- Activity (NCI-H23 [14]): Active
- Activity (NCI-H23 [15]): Active
- Activity (NCI-H23 [16]): inactive
- Activity (NCI-H23 [17]): inactive
- Activity (NCI-H23 [18]): inactive
- inhibition [19]: 100%

Reference: ChEMBL document CHEMBL5712900, “JQ1 affects BRD2-dependent and independent transcription regulation without disrupting H4-hyperacetylated chromatin states” (2018)
